In brackets after ≈: the same amount, converted by molar mass.
Experiments:
Phloem [1] = assay: Phloem mobility in Ricinus communis (castor bean) seedlings phloem sap assessed as drug level at 200 uM measured 8 hr post dose by DiBAC4 indicator based flow cytometry; format: ADME
Summary of the method: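 Protoplasts from cotyledons were isolated by 4 h digestion at 28 °C in cellulase/pectinase with 0.6 M mannitol and MES pH 5.8. They were suspended in buffer with 200 μM compound, or none for control, and shaken at 28 °C for 8 h. Every 2 h, samples were stained with 2 μM DiBAC4(3) for 30 min. Fluorescence of 20000 viable cells was read by flow cytometry (ex 488/em 530 nm) and expressed relative to fresh cells; n = 3, Duncan's test.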

Lower stem [2] = assay: Drug metabolism in adult Ricinus communis (castor bean) lower stem assessed as compound conversion to fipronil at 2 mM measured 48 to 72 hr post treatment; format: ADME; conditions: 2000 µM
Summary of the method: (§1)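 Adult castor bean plants. On each of two fully expanded leaves, 100 mm2 of the adaxial surface was abraded with a Celite slurry, rinsed and blotted dry. 200 μL of aqueous GTF in 0.1% Tween 80/10% acetone was applied per leaf; vehicle alone served as control. After 48 and 72 h, plants were cut into apical leaves, upper stem, lower stem and roots (three replicates). 2 g tissue was acetone-extracted with 15 min sonication. Fipronil was quantified by C18 HPLC (acetonitrile/water 50:50, 1.0 mL/min, 210 nm) against external calibration.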

Upper stem [3] = assay: Drug metabolism in adult Ricinus communis (castor bean) upper stem assessed as compound conversion to fipronil at 2 mM measured 48 to 72 hr post treatment by HPLC-MS method; format: ADME; conditions: 2000 µM; summary of the method: as §1
Phloem [4] = assay: Phloem mobility in Ricinus communis (castor bean) seedlings phloem sap assessed as drug level at 200 uM measured 3.5 hr post dose by DiBAC4 indicator based flow cytometry relative to untreated control; format: ADME
Phloem [5] = assay: Phloem mobility in Ricinus communis (castor bean) seedlings phloem sap assessed as drug level at 200 uM measured 7 hr post dose by DiBAC4 indicator based flow cytometry relative to untreated control; format: ADME
Apical leaf [6] = assay: Drug metabolism in adult Ricinus communis (castor bean) apical leaves assessed as compound conversion to fipronil at 2 mM measured 48 to 72 hr post treatment; format: ADME; conditions: 2000 µM; summary of the method: as §1
Root [7] = assay: Drug metabolism in adult Ricinus communis (castor bean) roots assessed as compound conversion to fipronil at 2 mM measured 48 to 72 hr post treatment by HPLC-MS method; format: ADME; conditions: 2000 µM; summary of the method: as §1
Root [8] = assay: Drug metabolism in adult Ricinus communis (castor bean) roots assessed as compound conversion to fipronil at 2 mM measured 48 to 72 hr post treatment; format: ADME; conditions: 2000 µM; summary of the method: as §1
Phloem [9] = assay: Phloem mobility in Ricinus communis (castor bean) seedlings phloem sap assessed as drug level at 200 uM by HPLC-MS method; format: ADME
Summary of the method: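 Six-day castor bean seedlings, endosperm removed. After 1 h the hypocotyl was severed and phloem sap collected from the upper hypocotyl. Sap was analysed by C18 HPLC (acetonitrile/water 50:50, 1.0 mL/min, 210 nm, 25 °C) with external calibration; identity was confirmed by positive-ion APCI-MS.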

Apical leaf [10] = assay: Drug metabolism in adult Ricinus communis (castor bean) apical leaves assessed as compound conversion to fipronil at 2 mM measured 48 to 72 hr post treatment by HPLC-MS method; format: ADME; conditions: 2000 µM; summary of the method: as §1
Upper stem [11] = assay: Drug metabolism in adult Ricinus communis (castor bean) upper stem assessed as compound conversion to fipronil at 2 mM measured 48 to 72 hr post treatment; format: ADME; conditions: 2000 µM; summary of the method: as §1
Lower stem [12] = assay: Drug metabolism in adult Ricinus communis (castor bean) lower stem assessed as compound conversion to fipronil at 2 mM measured 48 to 72 hr post treatment by HPLC-MS method; format: ADME; conditions: 2000 µM; summary of the method: as §1
Plutella xylostella = assay: Insecticidal activity against Plutella xylostella (diamondback moth) third-instar larvae measured 24 hr post dose by leaf disk dipping assay; format: functional; conditions: foliar
Summary of the method: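 Third-instar larvae, leaf disk dip. Compounds were dissolved in acetone and suspended in water with 0.1% Tween 80. 5.5 cm leaf disks were dipped 30 s and air-dried 2 h, then 10 larvae were placed per dish. Control was 10% acetone/0.1% Tween 80. Incubation at 26 ± 2 °C, 70% RH, 16:8 h light/dark; five replicates. Mortality was scored at 24 h and LC50 derived with 95% confidence limits.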

N#Cc1nn(-c2c(Cl)cc(C(F)(F)F)cc2Cl)c(NCc2cn([C@@H]3O[C@H](CO)[C@@H](O)[C@H](O)[C@H]3O)nn2)c1[S+]([O-])C(F)(F)F (stereo not given in full)
Drug mobility (Phloem [1]): Active
Drug metabolism (Lower stem [2]): Active
Drug metabolism (Upper stem [3]): Active
fold change (FC) (Phloem [4]): 0.25
fold change (FC) (Phloem [5]): 0.45
Drug metabolism (Apical leaf [6]): Active
Drug metabolism (Root [7]): Active
Drug metabolism (Root [8]): Active
Drug mobility (Phloem [9]): Active
Drug metabolism (Apical leaf [10]): Active
Drug metabolism (Upper stem [11]): Active
Drug metabolism (Lower stem [12]): Active

N#Cc1nn(-c2c(Cl)cc(C(F)(F)F)cc2Cl)c(N)c1[S+]([O-])C(F)(F)F (stereo not given) [FIPRONIL]
Drug mobility (Phloem [1]): Not Active
LC50 (Plutella xylostella): 21.4 µg/mL (≈ 48.9 µM)
Drug mobility (Phloem [9]): Not Active

From ChEMBL document CHEMBL3045249, “Synthesis of glucose-fipronil conjugate and its phloem mobility” (J Agric Food Chem, 2011)
